An excerpt weighted towards active compounds, which were near 2.3% of everything screened.
NadD inh: NadD (S. aureus) enzyme inhibition | purified NadD enzyme, colorimetric absorbance read-out | inhibition, % at 20 µM | 0.78% of 360,000 active; in the data active = inhibition above about 26%
STEP block: STEP (human) phosphatase inhibition. P54829. inhibition, % at 20 µM. 0.25% of 360,000 active. recombinant STEP, OMFP fluorogenic substrate, fluorescence. AID 588621;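 active = inhibition at 20 µM, scaled per plate between control wells, above about 37%, limit read from the data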
Target sequence (P54829 whole entry, looked up): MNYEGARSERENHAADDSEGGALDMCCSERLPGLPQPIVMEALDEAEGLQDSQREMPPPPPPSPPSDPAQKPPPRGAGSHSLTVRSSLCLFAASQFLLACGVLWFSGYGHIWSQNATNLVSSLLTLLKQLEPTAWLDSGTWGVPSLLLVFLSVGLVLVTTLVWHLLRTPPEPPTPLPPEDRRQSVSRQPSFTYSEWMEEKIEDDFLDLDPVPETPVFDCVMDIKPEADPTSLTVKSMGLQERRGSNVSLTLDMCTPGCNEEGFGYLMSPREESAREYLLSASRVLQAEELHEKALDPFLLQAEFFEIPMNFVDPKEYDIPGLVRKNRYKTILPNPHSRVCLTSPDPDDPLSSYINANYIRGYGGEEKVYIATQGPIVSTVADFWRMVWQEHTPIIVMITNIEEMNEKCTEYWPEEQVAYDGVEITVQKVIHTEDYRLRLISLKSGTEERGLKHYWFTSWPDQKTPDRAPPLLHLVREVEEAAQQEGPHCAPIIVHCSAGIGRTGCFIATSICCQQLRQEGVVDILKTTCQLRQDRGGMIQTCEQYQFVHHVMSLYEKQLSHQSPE
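Material: STEP (striatal-enriched tyrosine phosphatase) enzyme, cell-free; Compound dosing: 20 µM single dose in 1% DMSO; Technique: fluorescence read at 480 nm ex / 540 nm em; Times: reaction 20 min, ambient temperature; Medium: 50 mM Bis-Tris pH 6.0 with 2.5 mM DTT and 0.005% Tween 20; Also added: OMFP at 25 µM.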
LMPTP block: blocks human LMPTP phosphatase; inhibition, % at 20 µM; 0.22% of 360,000 active; recombinant LMPTP-A, OMFP fluorogenic substrate, fluorescence intensity; P24666;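 active = compounds that cut the enzyme signal by at least half of the control window in the single-dose screen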
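Assay system: LMPTP-A enzyme. Input: 0.625 nM LMPTP-A final. Probe or stimulus: 400 µM OMFP. Compound dosing: single 20 µM dose. Schedule: 50 min dark incubation at room temperature. Detection: fluorescence intensity of OMFP turnover product. Read-out: percent inhibition versus substrate-only and uninhibited controls. Benchmarks: no-enzyme low control, uninhibited high control.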
SUMO1-SIM PPI: alters human SUMO1 binding to SIM partners; inhibition, % at 20 µM; 0.33% of 360,000 active; P63165; AID 602429; SUMO1 binding to a labelled peptide, TR-FRET, 1 h; in the data active = inhibition above about 37%
Target sequence (P63165 whole entry, looked up): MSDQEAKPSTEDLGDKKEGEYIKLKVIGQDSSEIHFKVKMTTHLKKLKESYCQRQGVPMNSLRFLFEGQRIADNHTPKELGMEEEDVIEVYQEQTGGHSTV
DNMT1 inh: blocks human DNA methyltransferase DNMT1; inhibition (reported as % activation of signal), % at 10 µM; 0.83% of 360,000 active; P26358; DNMT1 molecular beacon, Hinp1I cleavage, fluorescence; in the data active = inhibition above about 50%
Scp1 inh: blocks human Scp-1 phosphatase activity; Q9GZU7; inhibition, % at 20 µM; 0.88% of 340,000 active; Recombinant Scp1, phosphopeptide, malachite green phosphate absorbance;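 active = inhibition above about 50% at 20 µM, limit read from the data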
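System: SCP-1 catalytic domain; Reagent: Phospho 17-mer peptide substrate; Doses: one concentration, 20 µM, with 1.0% DMSO; Incubation: 45 min room-temperature reaction, 5 min colour, 30 min stabiliser; Signal: Phosphate-binding colour reagent, absorbance read at 630 nm.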
Scp-1 conf: confirmation of human Scp-1 phosphatase inhibitors; shares compounds with Scp1 inh; 61% of 2,500 active; inhibition, % at 20 µM; recombinant SCP-1 catalytic domain, phosphate release, malachite green absorbance;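 active = inhibition of at least 30% at 20 µM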
Scp-1 MG ctr: colorimetric interference in Scp-1 counter-screen | shares compounds with Scp1 inh | apparent inhibition (interference), % at 20 µM | Colorimetric interference counterscreen, malachite green absorbance 630 nm | 2,500 tested, under 10 active | AID 540313;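 active = inhibition of at least 30% at 20 µM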;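 also: compounds added after enzyme reaction finished so only phosphate colour detection is probed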
Scp-1 Tm shift: validation of human Scp-1 inhibitors by thermal shift binding. Recombinant SCP1, Sypro Orange thermal shift Tm. thermal shift relative to vanadate control, % at 40 µM. 25% of 1,500 active. shares compounds with Scp1 inh. AID 540329;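 active = substances whose mean melting-temperature shift, as a percentage of the reference inhibitor's shift, reaches about 5.3%, limit read from the data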
Beacon interf DR: counter-screen for DNMT1 inhibitors: spectral interference, dose response; IC50, µM; 200 tested, under 10 active; AID 602382; shares compounds with DNMT1 inh; molecular beacon fluorescence
DNMT1 inh conf: DNMT1 inhibition confirmation, single concentration. shares compounds with DNMT1 inh. DNMT1 molecular beacon HinP1I cleavage, fluorescence. inhibition, % at 10 µM. 8% of 2,300 active. AID 602385;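 active = average inhibition of at least 30% in the single-concentration confirmation test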
DNMT1 interf: counter-screen for DNMT1 inhibitors: spectral interference | DNMT1 molecular beacon spectral interference counterscreen, fluorescence 485/520 | activation (fluorescence interference), % at 10 µM | shares compounds with DNMT1 inh | 1% of 2,300 active;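 active = activation of at least 30% at 10 µM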;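 also: DNMT1 catalytic domain with a HinP1I cleavage step and a FAM/dabcyl DNA beacon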
STEP inh conf: confirmation of human STEP phosphatase inhibitors; recombinant STEP, OMFP fluorogenic substrate, fluorescence; 32% of 520 active; AID 623866; inhibition, % at 20 µM; shares compounds with STEP block
Of the large screens only hits and unclear results are named; the others gave an inactive call (follow-up assays come after a bar, where shown). Unless noted, no rule for the calls is given here.

COc1ccc(C(=O)N/N=C/c2ccc(OC(=O)c3cccc4ccccc34)c([N+](=O)[O-])c2)cc1	DNMT1 inh 53, Scp1 inh 92 | Scp-1 conf 65 | Scp-1 MG ctr inactive | Scp-1 Tm shift 6.6 | DNMT1 inh conf inactive | DNMT1 interf inactive
O=[N+]([O-])c1ccc(N/N=C/c2cccc(O)c2O)c(S(=O)(=O)N2CCOCC2)c1	none
CCOC(=O)CN1C(=O)S/C(=C/c2ccc(OCc3ccc(C(=O)O)cc3)cc2)C1=O	STEP block 78, Scp1 inh 93 | Scp-1 conf 67 | Scp-1 MG ctr inactive | Scp-1 Tm shift inactive | STEP inh conf 50
Cc1ccccc1NC(=O)Cn1c(O)c(N=NC(=O)c2ccccc2O)c2ccccc21	STEP block 48, DNMT1 inh 91, Scp1 inh 94 | Scp-1 conf 77 | Scp-1 MG ctr inactive | Scp-1 Tm shift inactive | DNMT1 inh conf inactive | DNMT1 interf inactive
CCOC(=O)Cc1nnc(NC(=O)CSc2ncc(-c3ccccc3)nn2)s1	none
CCc1ccc(Nc2nnc(SCC(=O)NC(=O)CN3CCCC3=O)s2)cc1	DNMT1 inh 64, Scp1 inh 65 | Scp-1 conf 48 | Scp-1 MG ctr inactive | Scp-1 Tm shift inactive | DNMT1 inh conf inactive | DNMT1 interf inactive
Cc1cccc(S(=O)(=O)c2c(N)n(/N=C/c3ccccc3)c3nc4ccccc4nc23)c1	none
CCc1ccc(OCC(=O)Nc2ccc(-c3nc4ccccc4o3)c(O)c2)cc1	STEP block 66, DNMT1 inh 77, Scp1 inh 100 | Scp-1 conf 73 | Scp-1 MG ctr inactive | Scp-1 Tm shift inactive | DNMT1 inh conf inactive | DNMT1 interf inactive | STEP inh conf 19
Cc1c(CC(=O)O)c(=O)oc2c(C)c(OCc3ccc(F)cc3Cl)ccc12	STEP block 98, LMPTP block 85, SUMO1-SIM PPI 84, Scp1 inh 64 | Scp-1 conf 68 | Scp-1 MG ctr inactive | Scp-1 Tm shift inactive | STEP inh conf 62
Clc1ccc2c(SCC3CO3)c3ccccc3nc2c1 (configuration not stated)	STEP block 62, Scp1 inh 101 | Scp-1 conf inactive | Scp-1 MG ctr inactive | STEP inh conf inactive
O=C(N/N=C/c1ccoc1)c1cc(O)cc(O)c1	STEP block 61, SUMO1-SIM PPI 43, DNMT1 inh 93, Scp1 inh 63 | Scp-1 conf 58 | Scp-1 MG ctr inactive | Scp-1 Tm shift inactive | Beacon interf DR inactive | DNMT1 inh conf inactive | DNMT1 interf inactive | STEP inh conf 98
O=C(NNC(=O)c1cc2cc3ccccc3nc2s1)c1cccc(Cl)c1	STEP block 97, LMPTP block 63, DNMT1 inh 78, Scp1 inh 98 | Scp-1 conf 73 | Scp-1 MG ctr inactive | Scp-1 Tm shift inactive | DNMT1 inh conf inactive | DNMT1 interf inactive | STEP inh conf inactive
Oc1cccc(Nc2ccccc2)c1	none
Cc1cc(C)c(C)c(S(=O)(=O)N[C@@H](C)C(=O)OCc2cc(=O)n3cc(Br)ccc3n2)c1C	DNMT1 inh 71, Scp1 inh 69 | Scp-1 conf 65 | Scp-1 MG ctr inactive | Scp-1 Tm shift 5.7 | DNMT1 inh conf inactive | DNMT1 interf inactive
CCOC(=O)c1sc2nc3c(SCC(=O)O)cc(C(=O)c4ccccc4O)cn3c(=O)c2c1C	STEP block 98, LMPTP block 93, SUMO1-SIM PPI 102, DNMT1 inh 186, Scp1 inh 53 | Scp-1 conf 59 | Scp-1 MG ctr inactive | Scp-1 Tm shift 7.5 | Beacon interf DR inactive | DNMT1 inh conf 60 | DNMT1 interf inactive | STEP inh conf 98
CCc1c(-c2ccccc2)[n+](=O)c2c(n1[O-])CCC2	none
COc1cccc2cc(C(=O)NNC(=O)c3ccc(Br)cc3)c(=O)oc12	STEP block 82, Scp1 inh 99 | Scp-1 conf 55 | Scp-1 MG ctr inactive | Scp-1 Tm shift inactive | STEP inh conf inactive
COc1ccccc1CNc1nc(NCc2ccccc2OC)c2sccc2n1	none (no result: Scp1 inh)
O=C(Nc1ccc(NC(=O)c2cccs2)cc1)c1ccc(Br)o1	DNMT1 inh 54, Scp1 inh 61 | Scp-1 conf 72 | Scp-1 MG ctr inactive | Scp-1 Tm shift inactive | DNMT1 inh conf inactive | DNMT1 interf inactive
COc1ccc(NC(=O)NNC(=O)c2ccc(-c3ccccc3)cc2)cc1	STEP block 40, Scp1 inh 88 | Scp-1 conf 46 | Scp-1 MG ctr inactive | Scp-1 Tm shift inactive | STEP inh conf inactive
N=C1S/C(=C\c2ccc(O)cc2)C(=O)N1c1ccc(F)cc1	STEP block 78, LMPTP block 69, Scp1 inh 78 | Scp-1 conf 52 | Scp-1 MG ctr inactive | Scp-1 Tm shift 19 | STEP inh conf 12
O=C(COC(=O)c1ccco1)NCc1ccc2c(c1)OCO2	none
COc1cccc(Nc2nn3c(=O)c4ccccc4nc3s2)c1	STEP block 82, Scp1 inh 60 | Scp-1 conf 58 | Scp-1 MG ctr inactive | Scp-1 Tm shift 6.1 | STEP inh conf 47
CSc1ccccc1NC(=O)c1cc2c(=O)n3ccccc3nc2s1	none
O=C(COC(=O)C1CCC1)NCc1ccccc1	none
CC(OC(=O)Cn1cnc2c1c(=O)n(C)c(=O)n2C)C(=O)NC1(C#N)CCCCC1 (configuration not stated)	none
Cc1cc(F)ccc1NC(=O)c1cc(S(=O)(=O)N2CCc3ccccc32)cn1C	none
O=C(Nc1ccc(NC(=O)c2cccs2)c(Cl)c1)c1ccco1	none
Cc1ccc(C)c(NC(=S)N(CCc2ccncc2)C(C)C)c1	none

Screening results: PubChem, Sanford-Burnham Center for Chemical Genomics
